These results are taken from ChEMBL document CHEMBL4145519, “Structural investigations on coumarins leading to chromeno[4,3-c]pyrazol-4-ones and pyrano[4,3-c]pyrazol-4-ones: New scaffolds for the design of the tumor-associated carbonic anhydrase isoforms IX and XII” (Eur J Med Chem, 2018).

Data set [1] has as its system HT-29. The experiment in a line: Antiproliferative activity against human HT-29 cells at 100 uM after 48 hrs under normoxic conditions by MTT assay. It is filed as functional. In short, it runs like this: (§1)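 HT-29 colon cancer cells in DMEM high glucose with 20% FBS were seeded at 1·10^4/well. After 24 h they were exposed to 0–300 μM compound for 16, 48 or 72 h in air (20% O2, 5% CO2, 37 °C). MTT (1 mg/ml) was added for 30 min, formazan dissolved in DMSO and read at 550 nm. Viability is relative to untreated control (100%). Quadruplicates on ≥3 cell batches, mean ± SEM.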
For orientation: Formazan colour is commonly taken as a measure of viable cells.

The target in a further data set is Carbonic anhydrase 9 (Homo sapiens, UniProt Q16790). The experiment in a line: Inhibition of human CA9 after 15 mins by stopped-flow CO2 hydration assay.
The test system of data set [2] is HT-29. Nature of the data set: Antiproliferative activity against human HT-29 cells at 30 to 300 uM after 48 hrs under normoxic conditions by MTT assay. The class given is functional, cell-based. In short, it runs like this:
as §1

The target of a further data set is Carbonic anhydrase 12 (Homo sapiens, UniProt O43570). Nature of the data set: Inhibition of human CA12 after 15 mins by stopped-flow CO2 hydration assay.
Sequence of Carbonic anhydrase 12 (O43570 whole entry): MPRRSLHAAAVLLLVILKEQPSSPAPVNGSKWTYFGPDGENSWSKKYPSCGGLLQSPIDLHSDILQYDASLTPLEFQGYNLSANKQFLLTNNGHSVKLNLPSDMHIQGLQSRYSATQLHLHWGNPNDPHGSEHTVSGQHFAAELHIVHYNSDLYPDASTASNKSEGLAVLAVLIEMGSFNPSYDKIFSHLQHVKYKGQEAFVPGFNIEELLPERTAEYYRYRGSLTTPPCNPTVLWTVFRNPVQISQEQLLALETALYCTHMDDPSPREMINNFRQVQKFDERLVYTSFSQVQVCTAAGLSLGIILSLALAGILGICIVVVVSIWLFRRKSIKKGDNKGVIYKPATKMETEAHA
Data set [3] concerns HT-29. Nature of the data set: Antiproliferative activity against human HT-29 cells at 30 to 300 uM after 16 hrs under normoxic conditions by MTT assay. The class given is functional, cell-based. Summed up:
as §1

In the next data set the target is Carbonic anhydrase 2 (Homo sapiens, UniProt P00918). The experiment in a line: Inhibition of human CA2 after 15 mins by stopped-flow CO2 hydration assay.
Data set [4] deals with HT-29. Nature of the data set: Antiproliferative activity against human HT-29 cells at 100 uM after 72 hrs under hypoxic conditions by MTT assay. It is filed as functional. Summed up: (§2)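 Hypoxic workstation at 0.1% O2, 5% CO2 and residual N2. HT-29 cells (DMEM high glucose, 20% FBS; 1·10^4/well) were treated 24 h post-plating with 0–300 μM compound for 16, 48 or 72 h. Viability was measured by MTT reduction (1 mg/ml, 30 min, 37 °C; DMSO-dissolved formazan, A550) and expressed as % of untreated control. Quadruplicates, ≥3 batches, mean ± SEM.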

For data set [5], the system named is HT-29. Nature of the data set: Antiproliferative activity against human HT-29 cells at 30 to 300 uM after 72 hrs under hypoxic conditions by MTT assay. The class given is functional, cell-based. In short, it runs like this: as §2
For another data set, the target named is Carbonic anhydrase 1 (Homo sapiens, UniProt P00915). The experiment in a line: Inhibition of human CA1 after 15 mins by stopped-flow CO2 hydration assay.
Sequence of Carbonic anhydrase 1 (P00915 whole entry): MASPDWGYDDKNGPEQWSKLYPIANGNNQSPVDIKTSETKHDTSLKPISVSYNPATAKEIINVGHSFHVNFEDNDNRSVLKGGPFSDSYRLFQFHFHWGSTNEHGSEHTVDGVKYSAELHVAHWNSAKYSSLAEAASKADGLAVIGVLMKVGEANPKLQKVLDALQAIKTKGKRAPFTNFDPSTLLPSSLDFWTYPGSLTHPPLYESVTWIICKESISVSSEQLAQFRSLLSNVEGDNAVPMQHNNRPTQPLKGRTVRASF
The subject of data set [6] is HT-29. The experiment in a line: Antiproliferative activity against human HT-29 cells at 30 uM after 48 hrs under hypoxic conditions by MTT assay. The class given is functional. Summed up:
as §2

The subject of data set [7] is HT-29. The experiment in a line: Antiproliferative activity against human HT-29 cells at 30 to 300 uM after 48 hrs under hypoxic conditions by MTT assay. It is filed as functional, cell-based. Summed up:
as §2

Data set [8] can be described thus: Solubility of the compounds at 300 uM. The class given is physicochemical.
The test system of data set [9] is HT-29. The experiment in a line: Antiproliferative activity against human HT-29 cells at 30 to 100 uM after 48 hrs under normoxic conditions by MTT assay. It is filed as functional, cell-based. Summed up: as §1
Data set [10] has as its system HT-29. The experiment in a line: Antiproliferative activity against human HT-29 cells at 30 to 100 uM after 72 hrs under hypoxic conditions by MTT assay. The class given is functional, cell-based. In short, it runs like this:
as §2

Data set [11] concerns HT-29. Nature of the data set: Antiproliferative activity against human HT-29 cells at 30 to 100 uM after 16 hrs under normoxic conditions by MTT assay. It is filed as functional, cell-based. Summed up:
as §1

The subject of data set [12] is HT-29. Nature of the data set: Antiproliferative activity against human HT-29 cells at 30 to 100 uM after 72 hrs under normoxic conditions by MTT assay. It is filed as functional, cell-based. Summed up: as §1

Calls of active or inactive are those of the source. The calls are words filed in the database; no cut-off is given here.

On to `Cc1nn(-c2ccccc2)c2c1c(=O)oc1ccc(NC(=O)c3ccccc3)cc12`, for which the figures for the Activity in the data set with HT-29 [1] and in the data set with HT-29 [4] were 50% and 40%, respectively. Further, the Ki – broadly, the dissociation constant of the complex between target and ligand, obtained from inhibition or displacement – is 0.0153 µM on Carbonic anhydrase 9, over 10 µM on Carbonic anhydrase 12, over 10 µM on Carbonic anhydrase 2 and over 10 µM at Carbonic anhydrase 1. For the same compound, the outcome with HT-29 [2], in the data set on HT-29 [3] and with HT-29 [5] was Active.

As to `O=c1oc2ccccc2c2c1cnn2-c1ccccc1`, the Ki at Carbonic anhydrase 9 is 0.0301 µM; on Carbonic anhydrase 12, over 10 µM; at Carbonic anhydrase 2, over 10 µM; on Carbonic anhydrase 1, over 10 µM. In addition, the outcome in the data set on HT-29 [2], in the data set with HT-29 [3] and in the data set on HT-29 [7] was Active. For the same compound, the Activity entry in the data set with HT-29 [6] is listed as “<=70%”.

As to `CC(=O)c1c(O)c2cc(Br)ccc2oc1=O`, the solubility result in data set [8] is “Insoluble”. In the data set on HT-29 [1], this compound displayed an Activity of 35%. For the same compound, the Ki is 0.0082 µM at Carbonic anhydrase 9, 0.0056 µM on Carbonic anhydrase 12, over 10 µM on Carbonic anhydrase 2 and over 10 µM on Carbonic anhydrase 1. For the same compound, the result in the data set on HT-29 [9], in the data set on HT-29 [10], in the data set with HT-29 [11], in the data set with HT-29 [7] and in the data set on HT-29 [12] was Active.
